The subject of series [1] is human tumor cell lines: MCF-7, NCI-H460 and SF-268. Put plainly: FOH/GGOH rescue of cell growth inhibition. The format is cell-based. Particulars: for rescue from growth inhibition by GGOH: 20 μM GGOH added; for rescue from growth inhibition by FOH: 20 μM FOH added. The essentials: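 Cells were grown in RPMI-1640 with 10% FBS and 2 mM L-glutamine at 37°C, 5% CO2. They were seeded at 5,000 cells/well with test compound added, and each well also received FOH or GGOH from ethanol stocks at a fixed 20 μM. After 4 days, growth was read by MTT.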

A further series relates to MCF-7. The series can be described thus: MCF-7 cell growth inhibition. The format is cell-based. As to conditions: Homo sapiens, MCF7, 96 h, read-out: IC50, tumor cell growth inhibition. The essentials: (§1)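 Cells were grown in RPMI-1640 with 10% FBS and 2 mM L-glutamine at 37°C, 5% CO2, 100% humidity, and seeded at 5,000 cells/well. Test compound came from 0.01 M water stocks as a half-log serial dilution series (0.316 mM to 0.1 pM) prepared before addition. Plates ran 4 days, then MTT dose-response.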

A further series concerns MDA-MB-231 cells. The series can be described thus: Matrigel invasion assay. Particulars: 24 hours treatment, up to 10 μM. The format is cell-based, human.
A further series concerns SK-ES-1 sarcoma cells. Put plainly: SK-ES-1 sarcoma mouse xenograft. The format is in vivo. As to conditions: athymic nude mice, 5 μg daily intraperitoneal, 30 days. In a few lines:
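Four 6-week-old athymic nude mice each received 1.5×10^7 human SK-ES-1 cells subcutaneously in the right flank. Treatment was daily intraperitoneal test compound (5 μg) for 30 days, or physiological saline. Tumor diameters and body weight were measured weekly, and volume = (smallest diameter)2 × (largest diameter)/2. Statistics used one-way ANOVA with Fisher's PLSD, with p < 0.05 taken as significant.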

Another series relates to mouse fetal metatarsal. Put plainly: Mouse fetal metatarsal 45Ca2+ release inhibition assay. As to conditions: read-out: IC50, 45Ca2+ release inhibition.
A short description of series [2]: 14C-labelled olpadronate displacement bone-binding model. As to conditions: fetal mouse metatarsals, Figure 8b.
The next series has as its system breast cancer patients. Particulars: Phase III, 1803 breast cancer patients, zoledronate (+hormone) therapy; cited from earlier work.
The subject of series [3] is human tumor cell lines: MCF-7, NCI-H460 and SF-268. The series can be described thus: Tumor cell growth inhibition. The format is cell-based. The essentials: as §1
In another series the target is T1, Human FPPS (Homo sapiens, UniProt P14324).
T1 sequence (P14324 1-419): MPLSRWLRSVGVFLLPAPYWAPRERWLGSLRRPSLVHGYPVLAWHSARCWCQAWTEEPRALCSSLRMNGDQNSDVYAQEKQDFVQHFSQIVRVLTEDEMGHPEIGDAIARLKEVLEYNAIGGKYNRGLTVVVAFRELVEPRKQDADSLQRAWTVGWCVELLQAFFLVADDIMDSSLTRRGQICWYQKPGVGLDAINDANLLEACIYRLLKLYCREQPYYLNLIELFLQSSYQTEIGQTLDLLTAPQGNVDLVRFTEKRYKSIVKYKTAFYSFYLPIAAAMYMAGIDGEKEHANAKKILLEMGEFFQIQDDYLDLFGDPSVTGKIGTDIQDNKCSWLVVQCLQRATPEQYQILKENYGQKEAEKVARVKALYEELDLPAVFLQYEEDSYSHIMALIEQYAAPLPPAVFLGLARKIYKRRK
Put plainly: Human FPPS inhibition. The format is biochemical. The essentials: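 Recombinant human FPPS condensed geranyl diphosphate with isopentenyl diphosphate, followed by a continuous spectrophotometric phosphate-release assay. Buffer was 50 mM Tris-HCl, 1 mM MgCl2, pH 7.4. Enzyme and test compound were preincubated 30 min at 20°C. IC50 came from a dose-response curve fit.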

The mark [4] stands for this setting: mouse fetal metatarsal, Figure 8a.

Results on six compounds are retold here after PMC2753403 (Journal of the American Chemical Society, 2009).

Structures are written as SMILES. Values joined by “and” are separate entries in the source; they are usually repeats but may differ in a detail not shown here. Equal values may be shown once. Read-outs that look alike come from different tables or passages of the source.

As for `CC(C)=CCCC(C)=CCC(CC=C(C)CCC=C(C)C)(P(=O)(O)O)P(=O)(O)O` [1,1-digeranylmethylene bisphosphonate, reference compound], the “rescue from growth inhibition by GGOH” value in series [1] was “rescue by GGOH”.
A word on the IC50: it is the concentration that inhibits the measured activity by half. As to `O=P(O)(O)C(O)(Cn1ccnc1)P(=O)(O)O` [zoledronate], the figures for the IC50 in the series with MCF-7 and in the series with mouse fetal metatarsal (Mus musculus) were roughly 15000 nM and roughly 100 nM, respectively. Also, the “rescue from growth inhibition by GGOH” value in series [1] is listed as “only a partial rescue by GGOH”. Further, in the series on MDA-MB-231 cells, the “effect on MDA-MB-231 invasion” value was “essentially no effect even at 10 μM”. For the same compound, the “reduction in tumor cell growth (tumor volume)” value in the series with SK-ES-1 sarcoma cells was “significant (p < 0.01) reduction in tumor cell growth versus control”. For the same compound, the “displacement of bound 14C-labelled olpadronate” value in series [2] is reported as “far more effective in displacing this bound bisphosphonate than are the lipophilic species”. Moreover, in the series with breast cancer patients, the “reduced risk of cancer returning, or death” value was 36%.
With `NCCC(O)(P(=O)(O)O)P(=O)(O)O` [pamidronate], in the series with MCF-7, the IC50 is roughly 140000 nM.
Turning to `CCCCCCCCCCOc1ccc[n+](CC(P(=O)([O-])O)P(=O)(O)O)c1` (centres unmarked) [BPH-715], in series [3] (versus zoledronate), the “IC50 in tumor cell growth inhibition, fold lower than zoledronate” value is ~ 100 fold. In addition, in series [1], the “rescue from growth inhibition by FOH” value is listed as “no rescue by either FOH or GGOH” and the “rescue from growth inhibition by GGOH” value is given as “no rescue by either FOH or GGOH”. In addition, in the series on SK-ES-1 sarcoma cells, the “weight loss or other adverse effect” value is on record as “no weight loss or other adverse effect observed”. In addition, the IC50 in the series on mouse fetal metatarsal (setting [4]) was 2900 nM and ~2900 nM.
For `O=P(O)(O)C(O)(Cc1cccc(-c2cccc(NS(=O)(=O)c3ccc4ccccc4c3)c2)c1)P(=O)(O)O` [BPH-675], in series [1], the “rescue from growth inhibition by FOH” value is “FOH has no effect” and the “rescue from growth inhibition by GGOH” value was “almost fully reversed by addition of 20 μM GGOH”. Also, the concentration for half-maximal inhibition (IC50) with mouse fetal metatarsal (setting [4]) is roughly 30000 nM. For the same compound, the “FPPS inhibition (in words)” value on Human FPPS was “very weak”.
With `CCCCCCCCCCCCOc1ccc[n+](CC(P(=O)(O)O)P(=O)(O)O)c1` [BPH-716], in [3] (growth inhibition and Matrigel invasion assays), the “activity in the cell assays compared with BPH-715” value is given as “about the same activity as BPH-715”. The IC50 in the series with mouse fetal metatarsal (setting [4]) is roughly 1300 nM.
